The results in this text go back to ChEMBL document CHEMBL1128519, “Semisynthetic chemical modification of the antifungal lipopeptide echinocandin B (ECB): structure-activity studies of the lipophilic and geometric parameters of polyarylated acyl analogs of ECB” (J Med Chem, 1995).

As usually defined, the MIC is the least concentration at which growth counts as inhibited. The inhibition is the percentage by which the read-out fell short of the control. Low values mean a response near the control, high ones a response far below the control. The term ED50 denotes the midpoint of the dose-response relation. A higher ED50 goes with a need for a large dose.

In brackets after ≈: the same amount, converted by molar mass. Numbered stars: 1 amine (or outer) side, 2 acyl side, 3 side chain; on linkers, the order of the positions; unused ones are H or OH. Bridge positions count the residues as written; N and C are the ends. Square brackets hold non-standard residues; d marks the D form. Peptide text beside a SMILES is read from it. * marks the point of attachment. Orn(4R-OH,5R-OH) = O=C([C@H](C[C@@H](O)[C@@H](O)N[*:3])N[*:1])[*:2]; X16 = O=C(c1ccc(OCCOCCC23C[C@H]4C[C@@H](C2)C[C@@H](C3)C4)cc1)*; hTyr(3S-OH,4S-OH) = N[C@H](C(=O)O)[C@H](O)[C@@H](O)c1ccc(O)cc1; X3 = CC(C)(C)OCCOc1ccc(C#Cc2ccc(-c3ccc(C(=O)*)cc3)cc2)cc1; X4 = CC(C)(C)OCCOc1ccc(-c2ccc(-c3ccc(C(=O)*)cc3)cc2)cc1; X17 = CCCCOCCOc1ccc(C#Cc2ccc(-c3ccc(C(=O)*)cc3)cc2)cc1; X1 = O=C(c1ccc(-c2ccc(-c3ccc(-c4ccccc4)cc3)cc2)cc1)*; X20 = CCCCCOc1ccc(C#Cc2ccc(-c3ccc(C(=O)*)cc3)cc2)cc1; X7 = CCCCCCOc1ccc(-c2ccc(-c3ccc(C(=O)*)cc3)cc2)cc1; X2 = CCCOc1ccc(C#Cc2ccc(-c3ccc(C(=O)*)cc3)cc2)cc1; Pro(3S-OH,4S-Me) = C[C@H]1CN[C@H](C(=O)O)[C@H]1O; X14 = COc1ccc(C#Cc2ccc(-c3ccc(C(=O)*)cc3)cc2)cc1; X5 = O=C(c1ccc(C#Cc2ccc(C#Cc3ccccc3)cc2)cc1)*; X21 = CCCCOc1ccc(-c2ccc(C(=O)*)cc2)cc1; Hyp = O=C(O)[C@@H]1C[C@@H](O)CN1 Bounds are passed on as bounds.

In experiment [1] the test system is Candida albicans. Nature of the experiment: Antifungal activity against Candida albicans. It is filed as functional. The method, boiled down: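 Broth microdilution, C. albicans A26 (ATCC 62342) grown on Sabouraud dextrose agar at 35 °C; inoculum 1 × 10^5 conidia/mL in antibiotic 3 broth. Compounds dissolved at 1.0 mg/mL in methanol, 2-fold serial dilutions from 80 µg/mL, duplicate. Read after 48 h at 35 °C. MIC = lowest concentration completely inhibiting visible growth.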

Experiment [2] concerns the target Beta-1,3-glucan synthase (Candida albicans) (UniProt O13428). Nature of the experiment: In vitro inhibition of glucan synthase obtained from Candida albicans at a concentration of 10 ug/mL. The method, boiled down: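 Purified, solubilized β-(1,3)-D-glucan synthase prepared from C. albicans. Percent inhibition measured at 10 µg/mL compound, single determination.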

The test system of experiment [3] is Candida albicans. The experiment in a line: In vivo antifungal activity administered intraperitoneally against Candida albicans infections in mice. It is filed as functional. The note with it: ip. The procedure, abridged:
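Male ICR mice (18-20 g), X-irradiated with 400 r 24 h before iv tail-vein infection with 2 × 10^6 C. albicans A26 cells in saline. Compounds suspended in β-cyclodextrin, given parenterally at 0, 4, 24 and 48 h post-infection. 10 mice per dose, top dose 10 mg/kg with 2-fold dilutions down to 0.039 mg/kg. 7-day survival; ED50 by Reed-Muench.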

The test system of experiment [4] is Candida albicans. Nature of the experiment: In vivo antifungal activity administered orally against Candida albicans infections in mice. It is filed as functional. The note with it: po. The procedure, abridged: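 X-irradiated (400 r, 24 h prior) male ICR mice infected iv with 2 × 10^6 C. albicans A26 cells. Oral gavage in cremophor (5%)/linoleic acid (8%)/water vehicle, b.i.d. × 4 starting immediately post-infection. 10 mice per dose level. Study ends at day 7; ED50 = dose giving 50% survival, by Reed-Muench.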

Chain of Beta-1,3-glucan synthase (Candida albicans) (O13428 as listed by the source): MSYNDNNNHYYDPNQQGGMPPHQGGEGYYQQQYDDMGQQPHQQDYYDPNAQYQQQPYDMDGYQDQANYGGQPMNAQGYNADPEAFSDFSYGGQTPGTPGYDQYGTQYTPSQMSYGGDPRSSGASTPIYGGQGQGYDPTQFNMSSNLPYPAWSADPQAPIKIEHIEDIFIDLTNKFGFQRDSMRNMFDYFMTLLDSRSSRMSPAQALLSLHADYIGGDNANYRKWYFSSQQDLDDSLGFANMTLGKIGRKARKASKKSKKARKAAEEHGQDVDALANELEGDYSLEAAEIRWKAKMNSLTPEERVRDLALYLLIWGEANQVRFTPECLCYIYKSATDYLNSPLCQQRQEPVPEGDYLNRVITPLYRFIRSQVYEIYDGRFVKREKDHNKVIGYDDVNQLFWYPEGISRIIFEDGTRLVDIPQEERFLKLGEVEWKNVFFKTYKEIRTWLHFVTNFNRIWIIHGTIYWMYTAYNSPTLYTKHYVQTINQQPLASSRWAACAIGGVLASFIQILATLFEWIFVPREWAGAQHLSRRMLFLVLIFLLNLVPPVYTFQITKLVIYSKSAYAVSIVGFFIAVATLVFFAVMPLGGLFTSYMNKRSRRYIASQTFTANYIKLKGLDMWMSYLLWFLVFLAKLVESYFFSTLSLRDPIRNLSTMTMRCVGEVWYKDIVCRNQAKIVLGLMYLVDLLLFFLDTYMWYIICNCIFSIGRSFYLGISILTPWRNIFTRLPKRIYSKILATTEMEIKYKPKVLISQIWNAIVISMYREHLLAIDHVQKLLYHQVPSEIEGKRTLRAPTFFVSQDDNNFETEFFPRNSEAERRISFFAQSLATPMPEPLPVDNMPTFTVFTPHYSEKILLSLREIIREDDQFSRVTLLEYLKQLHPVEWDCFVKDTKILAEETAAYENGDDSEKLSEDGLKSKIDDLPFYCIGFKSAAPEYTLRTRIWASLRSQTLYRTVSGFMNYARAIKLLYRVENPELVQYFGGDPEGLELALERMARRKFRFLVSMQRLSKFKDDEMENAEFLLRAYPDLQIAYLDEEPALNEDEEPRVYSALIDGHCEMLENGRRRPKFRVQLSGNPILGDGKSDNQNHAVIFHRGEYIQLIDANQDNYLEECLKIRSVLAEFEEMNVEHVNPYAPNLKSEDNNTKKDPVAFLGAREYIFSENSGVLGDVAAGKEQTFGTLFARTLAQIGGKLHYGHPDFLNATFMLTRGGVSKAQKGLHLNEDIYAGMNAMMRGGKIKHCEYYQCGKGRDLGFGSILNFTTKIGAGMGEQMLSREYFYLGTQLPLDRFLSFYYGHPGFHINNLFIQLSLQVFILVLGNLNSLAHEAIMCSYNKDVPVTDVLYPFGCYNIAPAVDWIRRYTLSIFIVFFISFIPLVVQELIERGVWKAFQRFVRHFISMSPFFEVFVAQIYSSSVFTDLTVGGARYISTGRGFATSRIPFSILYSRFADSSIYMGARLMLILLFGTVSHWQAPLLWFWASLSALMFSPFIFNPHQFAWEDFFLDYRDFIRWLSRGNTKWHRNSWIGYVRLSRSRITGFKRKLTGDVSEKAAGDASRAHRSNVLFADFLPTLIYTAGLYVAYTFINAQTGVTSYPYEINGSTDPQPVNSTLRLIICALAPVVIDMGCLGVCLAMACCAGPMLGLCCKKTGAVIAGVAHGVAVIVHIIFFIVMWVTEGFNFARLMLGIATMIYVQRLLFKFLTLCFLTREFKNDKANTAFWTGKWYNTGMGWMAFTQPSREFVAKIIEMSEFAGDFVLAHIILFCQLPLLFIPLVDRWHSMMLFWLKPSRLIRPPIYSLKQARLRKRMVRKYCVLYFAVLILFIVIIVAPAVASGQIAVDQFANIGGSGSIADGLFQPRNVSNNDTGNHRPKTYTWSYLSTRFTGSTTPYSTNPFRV

Molecule `C[C@@H](O)[C@@H]1NC(=O)[C@H]([C@H](O)[C@@H](O)c2ccc(O)cc2)NC(=O)[C@@H]2C[C@@H](O)CN2C(=O)[C@H]([C@@H](C)O)NC(=O)[C@@H](NC(=O)c2ccc(-c3ccc(-c4ccc(-c5ccccc5)cc4)cc3)cc2)C[C@@H](O)[C@@H](O)NC(=O)[C@@H]2[C@@H](O)[C@@H](C)CN2C1=O` (X1-[Orn(4R-OH,5R-OH)]T[Hyp][hTyr(3S-OH,4S-OH)]T[Pro(3S-OH,4S-Me)]; lactam 1-C) gave an MIC with Candida albicans [1] of less than 0.01 µg/mL. In addition, in experiment [2], the inhibition is 74.7%. The ED50 in the experiment on Candida albicans [3] came out at 0.4 mg/kg; in the experiment on Candida albicans [4], 39.7 mg/kg.
In the same order, the values of `CCCOc1ccc(C#Cc2ccc(-c3ccc(C(=O)N[C@H]4C[C@@H](O)[C@@H](O)NC(=O)[C@@H]5[C@@H](O)[C@@H](C)CN5C(=O)[C@H]([C@@H](C)O)NC(=O)[C@H]([C@H](O)[C@@H](O)c5ccc(O)cc5)NC(=O)[C@@H]5C[C@@H](O)CN5C(=O)[C@H]([C@@H](C)O)NC4=O)cc3)cc2)cc1` (X2-[Orn(4R-OH,5R-OH)]T[Hyp][hTyr(3S-OH,4S-OH)]T[Pro(3S-OH,4S-Me)]; lactam 1-C) are less than 0.01 µg/mL, 83.5%, 0.4 mg/kg and 7 mg/kg.
For `C[C@@H](O)[C@@H]1NC(=O)[C@H]([C@H](O)[C@@H](O)c2ccc(O)cc2)NC(=O)[C@@H]2C[C@@H](O)CN2C(=O)[C@H]([C@@H](C)O)NC(=O)[C@@H](NC(=O)c2ccc(-c3ccc(C#Cc4ccc(OCCOC(C)(C)C)cc4)cc3)cc2)C[C@@H](O)[C@@H](O)NC(=O)[C@@H]2[C@@H](O)[C@@H](C)CN2C1=O` (X3-[Orn(4R-OH,5R-OH)]T[Hyp][hTyr(3S-OH,4S-OH)]T[Pro(3S-OH,4S-Me)]; lactam 1-C), the MIC against Candida albicans [1] is 0.02 µg/mL (≈ 0.0167 µM). Moreover, in experiment [2], the inhibition stood at 82.4%. Moreover, the ED50 with Candida albicans [3] was found to be 0.2 mg/kg; in the experiment on Candida albicans [4], 7.6 mg/kg.
In the same order, the values of `C[C@@H](O)[C@@H]1NC(=O)[C@H]([C@H](O)[C@@H](O)c2ccc(O)cc2)NC(=O)[C@@H]2C[C@@H](O)CN2C(=O)[C@H]([C@@H](C)O)NC(=O)[C@@H](NC(=O)c2ccc(-c3ccc(-c4ccc(OCCOC(C)(C)C)cc4)cc3)cc2)C[C@@H](O)[C@@H](O)NC(=O)[C@@H]2[C@@H](O)[C@@H](C)CN2C1=O` (X4-[Orn(4R-OH,5R-OH)]T[Hyp][hTyr(3S-OH,4S-OH)]T[Pro(3S-OH,4S-Me)]; lactam 1-C) are 0.06 µg/mL (≈ 0.0513 µM), 76.1%, 0.4 mg/kg and 21.3 mg/kg.
Consider `C[C@@H](O)[C@@H]1NC(=O)[C@H]([C@H](O)[C@@H](O)c2ccc(O)cc2)NC(=O)[C@@H]2C[C@@H](O)CN2C(=O)[C@H]([C@@H](C)O)NC(=O)[C@@H](NC(=O)c2ccc(C#Cc3ccc(C#Cc4ccccc4)cc3)cc2)C[C@@H](O)[C@@H](O)NC(=O)[C@@H]2[C@@H](O)[C@@H](C)CN2C1=O` (X5-[Orn(4R-OH,5R-OH)]T[Hyp][hTyr(3S-OH,4S-OH)]T[Pro(3S-OH,4S-Me)]; lactam 1-C), for which the MIC in the experiment on Candida albicans [1] stood at 0.01 µg/mL (≈ 0.00907 µM). Moreover, the inhibition in experiment [2] was 81.3%. For the same molecule, the ED50 in the experiment on Candida albicans [3] came out at 4.5 mg/kg; in the experiment on Candida albicans [4], 16 mg/kg.
With `CCCCCCOc1ccc(-c2ccc(-c3ccc(C(=O)N[C@H]4C[C@@H](O)[C@@H](O)NC(=O)[C@@H]5[C@@H](O)[C@@H](C)CN5C(=O)[C@H]([C@@H](C)O)NC(=O)[C@H]([C@H](O)[C@@H](O)c5ccc(O)cc5)NC(=O)[C@@H]5C[C@@H](O)CN5C(=O)[C@H]([C@@H](C)O)NC4=O)cc3)cc2)cc1` (X7-[Orn(4R-OH,5R-OH)]T[Hyp][hTyr(3S-OH,4S-OH)]T[Pro(3S-OH,4S-Me)]; lactam 1-C), the MIC against Candida albicans [1] was found to be 0.03 µg/mL (≈ 0.026 µM). Further, the values for the ED50 with Candida albicans [3] and in the experiment on Candida albicans [4] were 0.8 mg/kg and 6.8 mg/kg, respectively.
`COc1ccc(C#Cc2ccc(-c3ccc(C(=O)N[C@H]4C[C@@H](O)[C@@H](O)NC(=O)[C@@H]5[C@@H](O)[C@@H](C)CN5C(=O)[C@H]([C@@H](C)O)NC(=O)[C@H]([C@H](O)[C@@H](O)c5ccc(O)cc5)NC(=O)[C@@H]5C[C@@H](O)CN5C(=O)[C@H]([C@@H](C)O)NC4=O)cc3)cc2)cc1` (X14-[Orn(4R-OH,5R-OH)]T[Hyp][hTyr(3S-OH,4S-OH)]T[Pro(3S-OH,4S-Me)]; lactam 1-C) gave an MIC in the experiment on Candida albicans [1] of 0.02 µg/mL (≈ 0.018 µM). This molecule returned an inhibition in experiment [2] of 81%. The molecule further returned an ED50 in the experiment with Candida albicans [4] of 19 mg/kg.
Molecule `C[C@@H](O)[C@@H]1NC(=O)[C@H]([C@H](O)[C@@H](O)c2ccc(O)cc2)NC(=O)[C@@H]2C[C@@H](O)CN2C(=O)[C@H]([C@@H](C)O)NC(=O)[C@@H](NC(=O)c2ccc(OCCOCCC34C[C@H]5C[C@@H](C3)C[C@@H](C4)C5)cc2)C[C@@H](O)[C@@H](O)NC(=O)[C@@H]2[C@@H](O)[C@@H](C)CN2C1=O` (X16-[Orn(4R-OH,5R-OH)]T[Hyp][hTyr(3S-OH,4S-OH)]T[Pro(3S-OH,4S-Me)]; lactam 1-C) gave an MIC in the experiment with Candida albicans [1] of 0.039 µg/mL (≈ 0.0347 µM). This molecule had an inhibition in experiment [2] of 72.3%. In the experiment with Candida albicans [4], the ED50 is more than 50 mg/kg.
The corresponding values for `CCCCOCCOc1ccc(C#Cc2ccc(-c3ccc(C(=O)N[C@H]4C[C@@H](O)[C@@H](O)NC(=O)[C@@H]5[C@@H](O)[C@@H](C)CN5C(=O)[C@H]([C@@H](C)O)NC(=O)[C@H]([C@H](O)[C@@H](O)c5ccc(O)cc5)NC(=O)[C@@H]5C[C@@H](O)CN5C(=O)[C@H]([C@@H](C)O)NC4=O)cc3)cc2)cc1` (X17-[Orn(4R-OH,5R-OH)]T[Hyp][hTyr(3S-OH,4S-OH)]T[Pro(3S-OH,4S-Me)]; lactam 1-C) are 0.02 µg/mL (≈ 0.0167 µM), 81.9% and 10.6 mg/kg.
In the experiment on Candida albicans [1], `CCCCCOc1ccc(C#Cc2ccc(-c3ccc(C(=O)N[C@H]4C[C@@H](O)[C@@H](O)NC(=O)[C@@H]5[C@@H](O)[C@@H](C)CN5C(=O)[C@H]([C@@H](C)O)NC(=O)[C@H]([C@H](O)[C@@H](O)c5ccc(O)cc5)NC(=O)[C@@H]5C[C@@H](O)CN5C(=O)[C@H]([C@@H](C)O)NC4=O)cc3)cc2)cc1` (X20-[Orn(4R-OH,5R-OH)]T[Hyp][hTyr(3S-OH,4S-OH)]T[Pro(3S-OH,4S-Me)]; lactam 1-C) yielded an MIC of less than 0.01 µg/mL. This molecule also came in with an inhibition in experiment [2] of 82.3%. It took a dose of 8.8 mg/kg to reach the 50% effect level in the experiment on Candida albicans [4] (ED50).
In the experiment on Candida albicans [1], `CCCCOc1ccc(-c2ccc(C(=O)N[C@H]3C[C@@H](O)[C@@H](O)NC(=O)[C@@H]4[C@@H](O)[C@@H](C)CN4C(=O)[C@H]([C@@H](C)O)NC(=O)[C@H]([C@H](O)[C@@H](O)c4ccc(O)cc4)NC(=O)[C@@H]4C[C@@H](O)CN4C(=O)[C@H]([C@@H](C)O)NC3=O)cc2)cc1` (X21-[Orn(4R-OH,5R-OH)]T[Hyp][hTyr(3S-OH,4S-OH)]T[Pro(3S-OH,4S-Me)]; lactam 1-C) returned an MIC of 0.078 µg/mL (≈ 0.0743 µM). This molecule also displayed an inhibition in experiment [2] of 71.4%. Also, it took a dose of 0.8 mg/kg to reach the 50% effect level in the experiment on Candida albicans [3] (ED50).
